# T cruzi inh = inhibitors of intracellular T. cruzi growth, primary screen, luminescence, NIH3T3 host cells. T. cruzi beta-gal in NIH3T3, 90 h. inhibition, % (concentration not given with the values). 300,000 tested, 1.4% active;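 active means mean inhibition across valid replicates above about 55%, limit read from the data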;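 further: signal also drops with host cell toxicity which is not excluded here; 0% = plate median of DMSO wells and 100% = zero luminescence signal; higher percent means less beta-gal luminescence so fewer parasites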
#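 Read-out: Parasite load inhibition, % | Test system: Mouse NIH/3T3 fibroblasts infected with β-gal-expressing T. cruzi Tulahuen C4 | Amount: 5,000 cells/well | Medium: DMEM, 2% fetal bovine serum | Signal: GalScreen β-gal luminescence, detergent lysis, 60 min | Timing: 3 h attach, ≥90 h co-culture | Also added: Tulahuen C4 trypomastigotes, 5000/well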
# GPR7 antag = GPR7 receptor antagonists, primary screen, cell-based, fluorescence, single concentration; Neuropeptides B/W receptor type 1 (Homo sapiens), P48145; GPR7-expressing cells, fluorescence antagonist assay; inhibition, % at 4.4 µM; 290,000 tested, 1.1% active; in the data active means inhibition above about 16%, passing the limit was not always enough;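 further: cells stimulated with the agonist NPW; 0% = agonist with vehicle and 100% = vehicle without agonist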
# Target sequence (P48145 whole entry, looked up): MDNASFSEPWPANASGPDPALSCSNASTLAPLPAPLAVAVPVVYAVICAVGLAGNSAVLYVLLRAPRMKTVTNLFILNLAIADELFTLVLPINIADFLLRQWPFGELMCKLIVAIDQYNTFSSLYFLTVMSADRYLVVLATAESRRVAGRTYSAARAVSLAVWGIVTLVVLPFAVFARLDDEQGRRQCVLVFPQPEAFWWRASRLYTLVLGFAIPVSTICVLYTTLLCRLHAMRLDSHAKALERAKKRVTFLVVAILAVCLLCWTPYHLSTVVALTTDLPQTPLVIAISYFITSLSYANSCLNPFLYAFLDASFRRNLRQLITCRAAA
# Jurkat NFkB inh = inhibitors of induced NF-kB luciferase reporter, primary screen, TCR NF-kB activation inhibitor project, cell-based, luminescence, uHTS. Jurkat, PMA/ionomycin-induced NF-kB luciferase reporter. AID 435003, 2010. inhibition, % at 4 µM. 330,000 tested, 0.53% active; in the data active means inhibition above about 50%
# HSF1 activator = HSF-1 activators, primary screen, NIH3T3-HGL cells, MG132 stress, luminescence, single point; AID 504408, 2011; activation, % at 9 µM; NIH3T3-HGL HSF-1 luciferase reporter, 8 h; 100% = twice DMSO control signal; 300,000 tested, 1.7% active;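 active means mean replicate activation of at least 50% with a set share of replicates each reaching 50%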;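 further: 0% = median of the neutral control wells and 100% = twice that signal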
# 697 NFkB inh = inhibitors of PMA/ionomycin-induced NF-kB reporter, 697 cells, primary screen, B-cell NF-kB inhibitor project, cell-based, luminescence, uHTS | 697 B-cell NF-kB luciferase reporter, 16 h | 330,000 tested, 0.33% active | inhibition, % at 4 µM; in the data active means inhibition above about 35%
# HSF1 inh = HSF1 inhibitors in luciferase reporter cells, primary screen, cell-based, NIH3T3, luminescence; 300,000 tested, 0.77% active; AID 2098, 2009; NIH3T3-HGL HSE-luciferase, MG132-induced, luminescence 8 h; hits give low values; activity change, negative = inhibition, % at 7.5 µM (by protocol);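 active means more than half of replicate wells show activity change below -50%, luminescence cut by over half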;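 further: luciferase reports HSF-1 transcriptional activity via heat shock element; 0% = median of DMSO wells and -100% = zero luminescence signal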
# GPR7 antag conf = GPR7 receptor antagonists, confirmation, cell-based, fluorescence, single concentration. shares compounds with GPR7 antag. GPR7-expressing cells, calcium fluorescence antagonist mode. inhibition, % at 4.4 µM. 2,400 tested, 52% active; in the data active means inhibition above about 24%;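 further: stimulated with the GPR7 agonist NPW; 0% = agonist plus vehicle and 100% = vehicle alone without agonist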
# MCHR1 antagonist = MCHR1 antagonists in cells, counter-screen for GPR7 antagonist project, cell-based, fluorescence, human; shares compounds with GPR7 antag; MCHR1-expressing cells, fluorescence antagonist assay; inhibition, % at 4.4 µM; 2,400 tested, 62% active; AID 2148, 2009; in the data active means inhibition above about 22%;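 further: 0% = vehicle with agonist and 100% = vehicle without agonist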
# The depositor's hits bear a star; . = no result shown. Most compounds without a hit are left out; they make up all but 4.8% or so of the library.
SMILES,T cruzi inh,GPR7 antag,Jurkat NFkB inh,HSF1 activator,697 NFkB inh,HSF1 inh,GPR7 antag conf,MCHR1 antagonist
Cn1nnnc1SCCNCc1ccccc1OCc1ccc(Cl)cc1,-4.5,10.3,-6.8,29.1,-35.1,12.7,.,.
Cc1cccc(NC(=O)CC2C(=O)NCCN2C(=O)Nc2ccc(Cl)cc2)c1 (stereo not drawn),10.1,21.5*,-12.8,13.7,-0.2,11.0,33.5*,46.8*
C=C1c2ccccc2O[C@H](C(=O)OCC)[C@H]1OC,.,.,.,.,11.2,.,.,.
COc1ccc(C2CC(c3ccccc3)=NN2C(=O)COC(=O)c2cccc(O)c2)cc1 (stereo not drawn),.,.,-9.2,.,10.3,.,.,.
O=C(Nc1ccc(Oc2cccnc2)cc1)c1cccc([N+](=O)[O-])c1,14.9,1.5,-29.1,24.6,-25.9,8.0,.,.
COC(=O)c1ccc(COc2cccc3c2CCN(Cc2ccccc2)C3=O)o1,24.7,28.5*,16.2,29.3,-9.8,7.0,31.2*,56.7*
CN=C1SC(CC(=O)Nc2ccccc2F)C(=O)N1C (stereo not drawn),-20.8,-9.1,2.4,5.1,10.0,-0.3,.,.
CCOC(=O)N1CCN(S(=O)(=O)c2ccc(C(=O)N(CCCN(C)C)c3nc4ccc(CC)cc4s3)cc2)CC1,37.0,28.2*,-36.6,-0.8,-62.5,0.5,39.4*,17.3
CCC1CCCCN1C(=O)CCNC(=O)Cn1cnc2ccccc2c1=O (stereo not drawn),-0.8,-2.2,-16.2,-4.0,9.8,-3.4,.,.
COc1ccc2c3c(cccc13)C(=O)CC2,4.5,34.3*,.,23.9,.,5.0,-23.4,32.5*
O=C(NC12CC3CC(CC(C3)C1)C2)OCCNC1CCCCC1,24.6,25.7*,-6.8,-2.4,1.0,-5.1,-2.6,-9.1
Cn1nnnc1SCCNCc1cc(Cl)ccc1OCc1ccccc1,0.5,23.6*,-21.6,20.6,-21.7,25.6,23.8,43.5*
O=C(Nc1ccc(N2CCN(C(=O)c3ccco3)CC2)c(Cl)c1)c1c(F)c(F)c(F)c(F)c1F,48.7,29.9*,1.3,39.0,13.3,24.4,16.9,78.5*
COc1ccc(N(CC(=O)NC2CCCC2)S(=O)(=O)c2ccc(NC(C)=O)cc2)cc1,0.8,-10.1,0.8,-2.8,15.0,-3.6,.,.
Cc1nc2ccc([N+](=O)[O-])cc2c(=O)n1Cc1cccc(F)c1,2.7,18.2,-42.7,16.7,-2.2,1.4,.,.
Fc1ccccc1Cc1noc(CN2CCN(c3ccc(Cl)cn3)CC2)n1,4.6,21.3*,4.9,-1.0,9.6,-2.2,12.7,26.5*
COc1ccccc1-n1c(SCC(=O)NC2CCCCC2)nc2c(c1=O)SCC2,19.7,29.1*,-2.9,23.9,-1.1,13.9,6.1,16.9
CSc1nc2ccccc2n1CC(=O)Nc1cc(C(F)(F)F)ccc1N1CCOCC1,11.7,36.5*,18.5,13.6,11.1,6.1,38.3*,25.8*
Cc1ccc(NCc2nnc(SCC(=O)OC3CCCCC3)o2)c(C)c1,-8.1,27.7*,-5.9,9.5,-5.0,3.0,23.2,23.1*
Cc1cc(=O)oc2ccc(OCC(=O)N(Cc3ccc(F)cc3)Cc3ccco3)cc12,-4.1,34.1*,10.5,14.3,-2.5,16.3,37.9*,68.4*
O=C1c2cccc(OCC(=O)N3CCCc4ccccc43)c2CCN1Cc1ccc(Br)cc1,33.3,31.4*,-1.6,14.1,1.6,5.7,35.1*,58.1*
CCC(c1nnnn1Cc1ccc(F)cc1)N1CCN(C2CCCCC2)CC1 (stereo not drawn),9.2,45.8*,8.9,3.3,-14.1,-3.4,43.4*,29.0*
